By IC50 is commonly meant the point on the concentration scale where inhibition reaches its midpoint.

The text below walks through data of ChEMBL document CHEMBL1817615, “Dimerization of piceatannol by Momordica charantia peroxidase and α-glucosidase inhibitory activity of the biotransformation products” (Bioorg Med Chem, 2011).

The nature of the assay: Inhibition of yeast alpha-glucosidase using p-nitrophenyl a-D-glucopyranoside as substrate by spectrophotometry. Details: species or system Saccharomyces cerevisiae. The gist of the method:
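Yeast enzyme at 1 U/mL with 0.01 M p-nitrophenyl α-D-glucopyranoside substrate, in 0.067 M KH₂PO₄–Na₂HPO₄ buffer, pH 6.8. Reaction run at 37 °C for 10 min and inhibition read spectrophotometrically. Method adapted with slight modification from a published procedure.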
Turning to `CC(=O)Oc1cc([C@@H]2c3c(O)cc(O)cc3[C@H]3[C@H](c4ccc(O)c(OC(C)=O)c4)c4c(O)cc(O)cc4[C@@H]23)ccc1O`, 131 µM corresponded to half-maximal inhibition (IC50).
In turn, `CC(=O)Oc1cc([C@H]2Oc3ccc(/C=C/c4cc(O)cc(O)c4)cc3O[C@@H]2c2cc(O)cc(O)c2)ccc1O` (racemic) had an IC50 of 69.3 µM. This IC50 lies about 1.9-fold lower than the previous one.
Take `Oc1cc(O)cc(/C=C/c2cc(O)c3c(c2)[C@H](c2cc(O)cc(O)c2)[C@@H](c2ccc(O)c(O)c2)O3)c1` (racemic): 1.13 µM corresponded to half-maximal inhibition (IC50).
The result for `COc1cc([C@@H]2c3c(O)cc(O)cc3[C@H]3[C@H](c4ccc(O)c(O)c4)c4c(O)cc(O)cc4[C@@H]23)ccc1O` (racemic) reads 109 µM; that for `COc1cc([C@H]2Oc3c(O)cc(/C=C/c4cc(O)cc(O)c4)cc3[C@@H]2c2cc(O)cc(O)c2)ccc1O` (relative stereo), 3.04 µM; that for `Oc1cc(O)c2c(c1)[C@H]1[C@H](c3ccc(O)c(O)c3)c3c(O)cc(O)cc3[C@H]1[C@@H]2c1ccc(O)c(O)c1` [CARAROSINOL D], 79.1 µM.
Take `OC[C@H]1NC[C@H](O)[C@@H](O)[C@@H]1O` [DUVOGLUSTAT]: inhibition was half-maximal at 20.6 µM (IC50).
Molecule `COc1cc(/C=C2/c3cc(O)cc(O)c3[C@H](c3ccc(O)c(OC)c3)[C@H]2c2cc(O)cc(O)c2)ccc1O` [GNETULIN] had an IC50 of 70.2 µM.
Regarding `Oc1cc(O)cc(/C=C/c2ccc3c(c2)O[C@H](c2cc(O)cc(O)c2)[C@@H](c2ccc(O)c(O)c2)O3)c1` [MAACKIN], the IC50 was determined as 23.2 µM.
Turning to `Oc1cc(O)cc(/C=C/c2ccc(O)c(O)c2)c1` [PICEATANNOL], the IC50 is 34.3 µM.
